# Screening data deposited in PubChem BioAssay by Broad Institute.
# Vif imaging: inhibitors of HIV Vif. HEK293T cells, Vif self-association by quenched fluorescence, imaging, 24 h. inhibition, % at 7.49 µM. 340,000 compounds, 0.35% hits. AID 602346; in the data active = inhibition above about 50%, passing the limit was not always enough
# N-glyco inh: blocks N-linked glycosylation in D54 reporter cells; D54 ERlucT glycosylation luciferase reporter, 24 h; percent of 100 nM tunicamycin response; 360,000 compounds, 0.23% hits; reporter increase, % at 12.5 µM;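 active = mean luciferase reporter signal, scaled so untreated is 0 and the glycosylation-blocking control 100, at or above a set limit in every replicate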;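 note: luciferase carries N-glycosylation sites so blocking glycosylation raises the light; 0% = median of neutral control wells and 100% = median of 100 nM tunicamycin wells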
# CDK5 inh: inhibitors of human CDK5/p35 kinase; 330,000 compounds, 0.01% hits; Recombinant CDK5/p35, ADP-Glo luminescence, 60 min; AID 488839; inhibition, % at 10 µM;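 active = highest replicate inhibition of at least 50% and at least 75% of replicates reaching 50%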;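 note: plate controls were DMSO neutral control for no effect and GW8510 at 10 µM for full effect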
# Target sequence (Q00535 whole entry, looked up): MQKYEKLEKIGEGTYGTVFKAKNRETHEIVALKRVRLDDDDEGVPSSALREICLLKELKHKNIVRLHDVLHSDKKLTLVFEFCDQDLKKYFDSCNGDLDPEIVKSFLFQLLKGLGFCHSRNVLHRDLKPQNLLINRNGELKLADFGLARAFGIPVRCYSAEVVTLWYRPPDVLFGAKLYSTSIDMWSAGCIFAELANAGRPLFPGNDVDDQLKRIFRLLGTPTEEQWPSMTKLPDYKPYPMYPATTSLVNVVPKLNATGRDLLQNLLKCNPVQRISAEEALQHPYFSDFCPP
# Target sequence (Q15078 whole entry, looked up): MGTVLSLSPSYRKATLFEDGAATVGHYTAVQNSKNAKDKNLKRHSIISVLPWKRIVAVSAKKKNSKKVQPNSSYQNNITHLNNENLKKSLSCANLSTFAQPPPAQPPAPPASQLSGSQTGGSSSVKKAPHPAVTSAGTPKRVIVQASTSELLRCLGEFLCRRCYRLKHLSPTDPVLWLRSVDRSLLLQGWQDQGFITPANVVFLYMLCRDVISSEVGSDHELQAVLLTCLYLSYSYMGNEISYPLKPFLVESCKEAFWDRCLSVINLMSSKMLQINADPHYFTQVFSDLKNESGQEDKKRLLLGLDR
# CAL PDZ FP-1: blocks peptide binding to the human CAL PDZ domain | Q9HD26 | purified CAL PDZ, TMR-peptide fluorescence polarization, 1 h | inhibition, % at 24.9 µM | 300,000 compounds, 0.92% hits;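 active = mean inhibition of at least 30% with at least half of replicates also reaching 30%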;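 note: 0% = DMSO neutral control and 100% = excess unlabeled competitor peptide PRC23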
# PvdQ acylase: P. aeruginosa PvdQ acylase inhibition. 340,000 compounds, 0.063% hits. inhibition, % at 10 µM. purified PvdQ acylase, fluorescence plate reader; in the data active = inhibition above about 30%, passing the limit was not always enough;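 note: 0% = vehicle neutral wells and 100% = reference inhibitor wells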
# CAL PDZ FP-2: human CAL PDZ-peptide interaction inhibition; purified CAL PDZ, TMR-peptide fluorescence polarization, 1 h; 330,000 compounds, 0.02% hits; inhibition, % at 20 µM; Q9HD26;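 active = highest replicate inhibition of at least 40%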;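 note: plate controls were DMSO neutral control wells for no effect and unlabeled competitor peptide control wells for full effect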
#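 material = purified tagged CAL PDZ domain construct (CerCALP) | buffer or medium = sodium phosphate/NaCl buffer pH 7.4 with TCEP, IgG, Thesit | reagent = TMR-labelled reporter peptide T*-PRC34 bound in PDZ groove | incubation = 1 h room-temperature incubation prior to read | measured by = fluorescence polarization (mP) | evaluation = percent inhibition from loss of millipolarization | control set = unlabelled peptide and DMSO controls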
# The depositor's hits bear a star; ? = inconclusive; . = not tested or not shown; + = active, no number. This is a sample that favours compounds with a hit; in the whole collection about 1.4% have one here.
SMILES,Vif imaging,N-glyco inh,CDK5 inh,CAL PDZ FP-1,PvdQ acylase,CAL PDZ FP-2
CCc1ccc(C(C(=O)NCc2ccc(OC)cc2)N(CCOC)C(=O)Cc2cccs2)cc1 (stereo unspecified),-3.5,-2.5,3.6,-0.5,2.8,-1.9
Cc1nc(-c2cccc(NC(=O)c3ccc(-n4cccn4)cc3)c2)cs1,3.3,0.1,-0.7,-5.7,-8.2,-3.0
O=C(OCC(=O)N1CCOCC1)c1ccccc1O,28.5,0.6,-0.7,-7.1,-17.2,-0.6
COc1ccc(C=NNC(=O)c2cc(C)oc2C)cc1O,?,15.2,2.2,-3.2,10.2,-2.0
Cc1cccc(C)c1NC(=O)Nc1nnc([C@@H]2C[C@H](O)[C@@H](CO)O2)s1,-0.6,2.3,.,.,.,.
C[C@@H]1CN([C@H](C)CO)C(=O)CCCn2cc(nn2)CO[C@H]1CN(C)C(=O)c1ccccc1,69.7*,3.6,.,.,.,.
Cc1noc(C)c1COc1ccc(C(=O)NNC(=O)c2ccccc2F)cc1,24.6,26.8*,0.3,-0.4,-1.4,-1.2
CCC(CO)Oc1cc(NCc2ccc(Cl)cc2)c2ncn(C(C)C)c2c1 (stereo unspecified),106.4*,6.7,1.7,1.9,-3.7,0.4
COc1cc(OC)cc(C(=O)N2CCN(c3ccc(N4CCOCC4)nn3)CC2)c1,22.6,-0.5,-4.5,-4.3,-16.1,0.3
CNS(=O)(=O)c1cccc(C(=O)OCc2cc(=O)oc3c(C)c(O)ccc23)c1,-5.5,-2.8,-1.6,-3.1,-4.5,-2.4
CCN(CC(=O)Nc1cc(Cl)cc(Cl)c1)CC(=O)NC1CCS(=O)(=O)C1 (stereo unspecified),53.7*,1.7,-1.1,-3.5,-14.2,.
CCOC(=O)C[C@@H](C#N)NC(=O)[C@@H]1CCCN1C(=O)[C@@H](NC(=O)c1ccc(N)c(Cl)c1)C(C)(C)C,75.5*,2.0,.,.,.,.
COc1ccccc1N(C(C)=O)c1nc(C)cc(C)c1C#N,16.2,-0.4,0.5,30.9*,-15.9,-0.8
COc1ccc(CCNC(=O)c2cccc3ccccc23)cc1OC,-0.2,2.2,-1.3,-1.9,-18.5,-0.8
O=C1CC(c2ccccc2)CC(O)=C1C=Nc1ccccc1Cl (stereo unspecified),-13.0,0.7,-1.2,-1.7,-12.1,-3.0
O=C(CSc1nnnn1-c1ccccc1)c1ccc(O)cc1O,6.6,4.0,-0.2,42.8*,-7.9,-1.5
COCCNC(=O)C1(C)CCCN(CC(=O)c2ccc(OC)cc2)C1 (stereo unspecified),3.2,0.5,.,.,.,.
CC(=O)Nc1sc2c(c1C(N)=O)CCC2,-2.5,0.2,8.4,67.8*,-8.8,.
CN(CC1COc2ccccc2O1)C(=O)c1cc(COc2c(F)cccc2F)on1 (stereo unspecified),9.3,-0.6,0.9,57.0*,-1.4,-0.6
CCc1ccc(C(=O)CSc2nnc(C3CC3)n2C2CC2)cc1,-4.8,-0.5,-1.1,-6.7,-9.2,-1.1
O=C(OCC(=O)N1CCC(Cc2ccccc2)CC1)c1ccccc1,2.0,0.4,-2.3,31.2*,-10.6,-2.2
COc1ccc(-c2cc(C)no2)cc1S(=O)(=O)Nc1cccc(C)c1,-7.4,5.3,-1.2,-1.5,-1.8,-2.6
Nc1nc(CN2CCN(Cc3ccccc3)CC2)nc(Nc2ccc3c(c2)OCCO3)n1,-3.6,47.0*,0.5,-4.5,-11.7,0.2
COC(=O)C(C(=O)OC)=C(/C=C/N(C)C)N(C)C,16.7,1.3,-0.8,45.9*,-5.7,7.0
Cc1noc(C)c1COc1ccc(C(=O)OC(C)C(=O)Nc2ccc(S(=O)(=O)N3CCOCC3)cc2)cc1 (stereo unspecified),-15.2,-1.6,-0.5,54.2*,-13.0,-0.6
SMILES,Vif imaging,N-glyco inh,CDK5 inh,CAL PDZ FP-1,PvdQ acylase,CAL PDZ FP-2
COC(=O)CCC(C)C1CCC2C3C(OC(C)=O)CC4CC(O)CCC4(C)C3CC(O)C12C (stereo unspecified),0.9,1.4,.,.,.,.
c1ccc(CN2CCCC3(CCCN(Cc4nc(COc5ccccc5)no4)C3)C2)cc1 (stereo unspecified),4.2,-1.4,-1.7,51.9*,-10.2,-1.1
O=C(COC(=O)CCSc1ccccc1)Nc1cc(F)ccc1F,3.2,0.6,-3.3,46.2*,-11.1,0.2
CN1CCN(c2ccccc2NC(=O)c2ccc(N3CCCC3)c([N+](=O)[O-])c2)CC1,4.9,2.5,1.4,43.3*,-0.9,58.4*
Cc1ccc2c(CN3CCCCC3)cc(=O)oc2c1C,-5.4,-2.8,0.2,3.4,-17.5,-0.2
CC[C@H](CO)Oc1cc(NCc2ccc(Cl)c(Cl)c2)c2ncn(C(C)C)c2c1,7.4,-0.8,0.9,-2.5,-14.5,0.7
Cc1csc(NC(=O)CSc2nc(C)cs2)n1,.,-0.4,0.3,-0.6,-2.2,-0.7
CCOc1ccc(/C=N/NC(=O)c2cc3c(OC)cccc3[nH]2)cc1,-12.2,50.3*,-1.1,-1.4,-2.7,-0.1
O=C(OCC(=O)N1CCc2ccccc21)c1ccncc1,3.2,2.0,2.0,.,-11.1,0.1
CN(C)C1(CNC(=S)Nc2ccccc2C(F)(F)F)CCCCC1,1.5,-1.6,-0.8,60.8*,-17.3,0.2
Cc1ccccc1CS(=O)(=O)Cc1ccc(C(=O)NCCc2ccccc2)o1,-1.2,-1.6,0.3,-2.5,-4.8,0.4
CNC(=O)c1c(C)nc(SCC(=O)NCc2ccc(OC)cc2)c(C#N)c1-c1ccco1,3.6,-2.0,-0.7,54.8*,-11.3,0.4
O=C(Cc1cc2ccccc2o1)NCc1ccc(F)cc1,0.3,11.7,2.1,0.7,-11.8,-3.5
COc1ccccc1NC(=O)c1ccccc1NC(=O)c1ccccn1,51.0*,-0.8,2.1,-1.8,4.7,-3.1
COc1cc(C)c2c(c1OC)C(=O)CC2,8.8,0.1,-0.9,-2.2,1.4,-0.5
O=c1ccn([C@@H]2O[C@H](CNCc3ccc(-n4cccn4)cc3)[C@@H](O)[C@H]2O)c(=O)[nH]1,95.6*,3.4,-2.5,-3.6,-21.5,0.5
O=C(N[C@H]1/C=C\[C@@H](O)CCCC1)OCc1ccccc1,-2.3,-3.4,-2.1,1.0,-19.4,-1.5
COc1cccc(C(=O)NCCCNC(=O)c2cccc(OC)c2)c1,-2.0,-1.5,-1.2,2.0,-18.9,-0.1
CN1CCC(C2(O)c3ccccc3CSc3sccc32)CC1 (stereo unspecified),2.2,-0.7,1.3,110.3*,-23.8,.
CNC(=O)c1cc2cc(OC)ccc2n1CCN(C)C,0.1,-0.3,-0.4,47.3*,-6.4,.
COc1ccc(C2C(C(=O)N3CCOCC3)CCC(=O)N2c2ccc(OC)cc2)cc1 (stereo unspecified),-6.1,2.3,0.4,108.2*,-9.8,-1.0
Cc1cccc(NC(=O)Nc2ccc(Oc3c(F)c(F)c(F)c(F)c3F)cc2)c1,-1.9,-0.6,-1.0,-1.3,-5.8,-2.1
